Among the data in ChEMBL document CHEMBL3259684, “Dual inhibition of the α-glucosidase and butyrylcholinesterase studied by molecular field topology analysis” (Eur J Med Chem, 2014) are IC50 values, retold here.

In one experiment the target is Cholinesterase (Homo sapiens, UniProt P06276). As to the kind of experiment: Inhibition of BChE (unknown origin) using BCh iodide as substrate preincubated for 15 mins prior to substrate addition measured after 10 mins by Ellman's method.
Experiment [1] can be described thus: Inhibition of yeast alpha-glucosidase type 3 using p-nitrophenyl-alpha-D-glucopyranoside as substrate preincubated with substrate for 5 mins prior to enzyme challenge for 30 mins by absorbance analysis. On the set-up: species or system Saccharomyces cerevisiae. In outline: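 Yeast enzyme at 0.1 units/ml in pH 6.8 potassium phosphate/MgCl2 buffer; substrate stock 6 mmol/L. Compound (sample solution 0.6 mg/ml in DMSO) mixed with buffer, water and substrate, held 5 min at 37 °C, then enzyme added; reaction 30 min at 37 °C, stopped with 0.4 mol/L glycine buffer pH 10; p-nitrophenol read at 410 nm. Deoxynojirimycin as reference inhibitor.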

Cholinesterase, sequence (P06276 whole entry): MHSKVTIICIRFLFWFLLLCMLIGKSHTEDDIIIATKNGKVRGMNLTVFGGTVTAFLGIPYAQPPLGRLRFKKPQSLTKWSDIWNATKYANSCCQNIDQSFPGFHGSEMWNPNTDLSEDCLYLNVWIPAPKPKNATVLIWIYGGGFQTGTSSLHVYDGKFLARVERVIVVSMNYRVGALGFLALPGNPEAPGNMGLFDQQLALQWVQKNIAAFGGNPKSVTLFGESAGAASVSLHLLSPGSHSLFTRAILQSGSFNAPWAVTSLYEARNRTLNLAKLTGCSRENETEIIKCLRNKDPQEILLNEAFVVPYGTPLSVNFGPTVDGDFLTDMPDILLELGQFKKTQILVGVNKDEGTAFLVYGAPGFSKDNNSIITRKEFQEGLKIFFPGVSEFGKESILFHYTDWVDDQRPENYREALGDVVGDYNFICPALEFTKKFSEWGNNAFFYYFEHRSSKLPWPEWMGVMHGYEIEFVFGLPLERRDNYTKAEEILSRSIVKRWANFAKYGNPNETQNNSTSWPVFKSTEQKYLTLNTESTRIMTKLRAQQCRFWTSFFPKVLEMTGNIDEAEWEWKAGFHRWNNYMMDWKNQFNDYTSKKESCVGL

Consider `COc1ccccc1/C=C/C(=O)c1ccccc1`, for which the midpoint of inhibition against Cholinesterase, the IC50, lay at 27 µM.

On to `O=C(/C=C/c1ccc([N+](=O)[O-])cc1)c1ccccc1`, for which the IC50 in experiment [1] was 3850 µM; on Cholinesterase, 32 µM.

Regarding `O=[N+]([O-])c1ccc(-n2cc(-c3ccccc3)nn2)cc1`, the IC50 in experiment [1] turned out to be 235 µM; at Cholinesterase, 250 µM.

Compound `O=C(/C=C/c1ccccc1O)c1ccccc1` returned an IC50 against Cholinesterase of 105 µM.

In the case of `O=C(/C=C/c1ccccc1O)c1ccccc1O`, the results for the IC50 (in experiment [1]; against Cholinesterase) were 49.4 µM and 13 µM, respectively.

Consider `Nc1ccc(C(=O)/C=C/c2ccccc2Br)cc1`, for which the IC50 on Cholinesterase was 26 µM.

The compound `c1ccc(C2=Nc3ccccc3SC(c3ccccc3)C2)cc1` (stereo unspecified) displayed an IC50 in experiment [1] of 33 µM.

For the compound `Oc1ccccc1C1=Nc2ccccc2SC(c2ccccc2)C1` (stereo unspecified), the figures for the IC50 (in experiment [1]; against Cholinesterase) were 12.8 µM and 62 µM, respectively.

Compound `Oc1ccccc1C1=Nc2ccccc2SC(c2ccc(Cl)cc2)C1` (stereo unspecified) registered a concentration for half-maximal inhibition (IC50) in experiment [1] of 18 µM.

On to `Oc1ccccc1C1=Nc2ccccc2SC(c2ccc(F)cc2)C1` (stereo unspecified), for which the 50% inhibitory concentration (IC50) worked out at 12 µM in experiment [1] and 14 µM against Cholinesterase.

Turning to `COc1ccc(C2CC(c3ccccc3O)=Nc3ccccc3S2)cc1` (stereo unspecified), 11.9 µM corresponded to half-maximal inhibition in experiment [1] (IC50).

For `Cc1ccc(C2CC(c3ccccc3O)=Nc3ccccc3S2)cc1` (stereo unspecified), the IC50 was determined as 12 µM in experiment [1] and 14 µM against Cholinesterase.

Take `O=C(/C=C/c1ccc2c(c1)OCO2)c1ccccc1`: the IC50 in experiment [1] was 1870 µM.

As for `O=C(/C=C/c1ccc2c(c1)OCO2)c1ccccc1O`, the IC50 in experiment [1] is 151 µM.

On to `COc1cccc(/C=C/C(=O)c2ccccc2)c1`, for which the IC50 in experiment [1] came out at 151 µM; on Cholinesterase, 32 µM.

With `CCCCCCCCCCCCCCCCn1cc(C2(O)CCCCC2)nn1`, the IC50 in experiment [1] is 1190 µM; against Cholinesterase it was 500 µM.

Consider `OC1(c2cn(-c3ccccc3Cl)nn2)CCCCC1`, for which the concentration for half-maximal inhibition (IC50) in experiment [1] came to 370 µM; against Cholinesterase it was 430 µM.

With `O=[N+]([O-])c1cccc(-n2cc(C3(O)CCCCC3)nn2)c1`, the figures for the IC50 (in experiment [1]; on Cholinesterase) were 862 µM and 585 µM, respectively.

For the compound `Clc1ccccc1-n1cc(-c2ccccc2)nn1`, the concentration for half-maximal inhibition (IC50) turned out to be 57.2 µM in experiment [1] and 41.3 µM against Cholinesterase.

Consider `Brc1ccc(-n2cc(-c3ccccc3)nn2)cc1`, for which the half-inhibitory concentration (IC50) in experiment [1] turned out to be 409 µM; at Cholinesterase, 375 µM.

For the compound `O=[N+]([O-])c1cccc(-n2cc(-c3ccccc3)nn2)c1`, the IC50 in experiment [1] was 520 µM; at Cholinesterase, 499 µM.

Turning to `N#Cc1cc([N+](=O)[O-])ccc1-n1cc(C2(O)CCCCC2)nn1`, the IC50 in experiment [1] came to 49.7 µM; against Cholinesterase it was 42.4 µM.

For `O=C(On1cc(C2(O)CCCCC2)nn1)c1ccccc1`, the IC50 came out at 1090 µM in experiment [1] and 248 µM against Cholinesterase.

As to `CCCCCCCCc1ccc(-n2cc(C3(O)CCCCC3)nn2)cc1`, the concentration for half-maximal inhibition (IC50) was 658 µM in experiment [1] and 43.6 µM on Cholinesterase.

Consider `OC1(c2cn(-c3ccc(Cl)cc3)nn2)CCCCC1`, for which the IC50 was found to be 1390 µM in experiment [1] and 294 µM at Cholinesterase.

As for `COC(=O)Cc1ccc(-n2cc(C3(O)CCCCC3)nn2)cc1`, the IC50 in experiment [1] was determined as 812 µM; against Cholinesterase it was 568 µM.

As to `O=[N+]([O-])c1ccc(-n2cc(C3(O)CCCCC3)nn2)cc1`, the results for the IC50 (in experiment [1]; on Cholinesterase) were 320 µM and 409 µM, respectively.

On to `Cc1ccc(-n2cc(C3(O)CCCCC3)nn2)c(Cl)c1`, for which the IC50 came out at 366 µM in experiment [1] and 65.5 µM against Cholinesterase.

As to `CC(=O)c1cccc(-n2cc(C3(O)CCCCC3)nn2)c1`, the values for the half-maximal inhibitory concentration (IC50) (in experiment [1]; at Cholinesterase) were 320 µM and 452 µM, respectively.

Turning to `OC1(c2cn(-c3cccc(Cl)c3)nn2)CCCCC1`, the IC50 amounted to 1390 µM in experiment [1] and 512 µM on Cholinesterase.

For the compound `OC1(c2cn(-c3ccc(Br)cc3)nn2)CCCCC1`, the IC50 was found to be 325 µM in experiment [1] and 298 µM against Cholinesterase.

`COc1cccc(-n2cc(C3(O)CCCCC3)nn2)c1`: the IC50 in experiment [1] was determined as 245 µM; on Cholinesterase, 83.3 µM.

`CC(=O)c1cccc(-n2cc(-c3ccccc3)nn2)c1`: the figures for the 50% inhibitory concentration (IC50) (in experiment [1]; at Cholinesterase) were 265 µM and 451 µM, respectively.

Take `CC(=O)c1ccccc1-n1cc(-c2ccccc2)nn1`: the half-maximal inhibitory concentration (IC50) in experiment [1] turned out to be 313 µM; on Cholinesterase, 295 µM.

In the case of `O=[N+]([O-])c1ccccc1-n1cc(C2(O)CCCCC2)nn1`, the concentration for half-maximal inhibition (IC50) in experiment [1] turned out to be 1710 µM; on Cholinesterase, 333 µM.

For `COC(=O)Cn1cc(C2(O)CCCCC2)nn1`, the results for the IC50 (in experiment [1]; against Cholinesterase) were 255 µM and 362 µM, respectively.

As for `OC1(c2cn(-c3ccncc3)nn2)CCCCC1`, the IC50 in experiment [1] amounted to 520 µM; on Cholinesterase, 385 µM.

Turning to `Clc1ccc(-n2cc(-c3ccccc3)nn2)cc1`, the values for the IC50 (in experiment [1]; at Cholinesterase) were 378 µM and 555 µM, respectively.

For the compound `CCCCCCCCCCCCCCCCn1cc(-c2ccccc2)nn1`, the IC50 worked out at 370 µM in experiment [1] and 454 µM against Cholinesterase.

As for `CC(=O)c1ccc(-n2cc(C3(O)CCCCC3)nn2)cc1`, the values for the IC50 (in experiment [1]; against Cholinesterase) were 1560 µM and 450 µM, respectively.

`O=[N+]([O-])c1ccccc1-n1cc(-c2ccccc2)nn1`: in experiment [1], half-maximal inhibition (IC50) required 6760 µM.

As for `Oc1ccc(C2=Nc3ccccc3SC(c3cccs3)C2)cc1` (stereo unspecified), the IC50 against Cholinesterase was 3.97 µM.

As for `Oc1ccc(C2=Nc3ccccc3SC(c3cccc(O)c3)C2)cc1` (stereo unspecified), at Cholinesterase, the IC50 was 4.7 µM.

At Cholinesterase, `c1ccc(C2=Nc3ccccc3SC(c3cccs3)C2)cc1` (stereo unspecified) displayed an IC50 of 9.1 µM.

`Cc1ccc(C2CC(c3cccc(O)c3)=Nc3ccccc3S2)c(C)c1` (stereo unspecified) registered a concentration for half-maximal inhibition (IC50) on Cholinesterase of 19.7 µM.

The compound `O=[N+]([O-])c1ccc(C2CC(c3ccccc3O)=Nc3ccccc3S2)cc1` (stereo unspecified) registered an IC50 at Cholinesterase of 57 µM.

As for `CCSc1ccccc1-c1cnc(-c2ccsc2)[nH]1`, the IC50 against Cholinesterase was determined as 0.1 µM.

Turning to `COc1ccc(C(=O)/C=C/c2ccc(N)cc2)cc1`, the IC50 in experiment [1] amounted to 20.2 µM.

Take `COc1cccc(/C=C/C(=O)c2ccc(N)cc2)c1`: in experiment [1], the midpoint of inhibition, the IC50, lay at 93 µM.

With `COc1cccc(/C=C/C(=O)c2ccccc2O)c1`, in experiment [1], the IC50 was found to be 130 µM.

On to `O=C(/C=C/c1ccccc1)c1ccccc1O` [2'-HYDROXYCHALCONE], for which the IC50 amounted to 15 µM in experiment [1] and 84 µM on Cholinesterase.

`COc1ccc(/C=C/C(=O)c2ccccc2)cc1` [4-METHOXY CHALCONE]: the IC50 against Cholinesterase was 42 µM.

The compound `O=C(/C=C/c1ccccc1)c1ccccc1` [CHALCONE] gave an IC50 on Cholinesterase of 87 µM.

For orientation: IC50 means the concentration that gives 50% inhibition. Higher therefore signals weaker potency.
